Our source for the inhibition, Ratio and IC50 values is ChEMBL document CHEMBL1138390, “Synthesis and biological evaluation of novel T-type calcium channel blockers” (Bioorg Med Chem Lett, 2007).

pIC50: −log10 of the molar value. Some results are limits rather than exact numbers.

What is called inhibition is the share of the control response that was lost under treatment. For orientation: pIC50 means the IC50 on a negative log10 scale, so that one unit is a factor of ten.

Assay [1] addresses Voltage-dependent N-type calcium channel subunit alpha-1B (Homo sapiens) (UniProt Q00975). The experiment in a line: Inhibition of N-type calcium channel expressed in HEK293 cells co-expressing Alpha-1B subunit at 10 uM. It counts as cell-based. The procedure, abridged: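 N-type α1B channel expressed in HEK293 cells. Percent current inhibition at a single test concentration, reported as mean ± SE from n ≥ 4 repeated measurements. Inhibition below 1% was recorded as no blocking.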

The species entered for the next assay is Homo sapiens. As to the kind of experiment: Selectivity index, ratio of T-type calcium channel Cav3.1 to N-type calcium channel at 10 uM.
The target of assay [2] is T1, Voltage-dependent T-type calcium channel subunit alpha-1G (Homo sapiens, UniProt O43497). As to the kind of experiment: Inhibition of T-type calcium channel Cav3.1 expressed in HEK293 cells co-expressing alpha1G subunit by whole-cell patch clamp method. It is filed as cell-based. (Patch clamp records ionic current or voltage across a cell membrane.)
The target of assay [3] is T1, Voltage-dependent T-type calcium channel subunit alpha-1G. As to the kind of experiment: Inhibition of T-type calcium channel Cav3.1 expressed in HEK293 cells co-expressing alpha1G subunit at 10 uM by whole-cell patch clamp method. It counts as cell-based. The procedure, abridged:
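α1G T-type channel expressed in HEK293 cells, whole-cell patch clamp. Percent inhibition of α1G currents at a single test concentration, given as mean ± SE from n ≥ 4 repeats. IC50 is the molar concentration giving 50% current inhibition, obtained by fitting raw data to dose–response curves.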

Assay [4] concerns the target Voltage-dependent T-type calcium channel subunit alpha-1H (Homo sapiens) (UniProt O95180). The experiment in a line: Inhibition of T-type calcium channel Cav3.2 expressed in Xenopus oocytes coexpressing alpha-1H subunit at 100 uM by two-electrode voltage clamp method. On the technique in general: In two-electrode clamp one electrode senses voltage and the other passes current.

Voltage-dependent N-type calcium channel subunit alpha-1B (Homo sapiens), sequence (Q00975 whole entry, looked up): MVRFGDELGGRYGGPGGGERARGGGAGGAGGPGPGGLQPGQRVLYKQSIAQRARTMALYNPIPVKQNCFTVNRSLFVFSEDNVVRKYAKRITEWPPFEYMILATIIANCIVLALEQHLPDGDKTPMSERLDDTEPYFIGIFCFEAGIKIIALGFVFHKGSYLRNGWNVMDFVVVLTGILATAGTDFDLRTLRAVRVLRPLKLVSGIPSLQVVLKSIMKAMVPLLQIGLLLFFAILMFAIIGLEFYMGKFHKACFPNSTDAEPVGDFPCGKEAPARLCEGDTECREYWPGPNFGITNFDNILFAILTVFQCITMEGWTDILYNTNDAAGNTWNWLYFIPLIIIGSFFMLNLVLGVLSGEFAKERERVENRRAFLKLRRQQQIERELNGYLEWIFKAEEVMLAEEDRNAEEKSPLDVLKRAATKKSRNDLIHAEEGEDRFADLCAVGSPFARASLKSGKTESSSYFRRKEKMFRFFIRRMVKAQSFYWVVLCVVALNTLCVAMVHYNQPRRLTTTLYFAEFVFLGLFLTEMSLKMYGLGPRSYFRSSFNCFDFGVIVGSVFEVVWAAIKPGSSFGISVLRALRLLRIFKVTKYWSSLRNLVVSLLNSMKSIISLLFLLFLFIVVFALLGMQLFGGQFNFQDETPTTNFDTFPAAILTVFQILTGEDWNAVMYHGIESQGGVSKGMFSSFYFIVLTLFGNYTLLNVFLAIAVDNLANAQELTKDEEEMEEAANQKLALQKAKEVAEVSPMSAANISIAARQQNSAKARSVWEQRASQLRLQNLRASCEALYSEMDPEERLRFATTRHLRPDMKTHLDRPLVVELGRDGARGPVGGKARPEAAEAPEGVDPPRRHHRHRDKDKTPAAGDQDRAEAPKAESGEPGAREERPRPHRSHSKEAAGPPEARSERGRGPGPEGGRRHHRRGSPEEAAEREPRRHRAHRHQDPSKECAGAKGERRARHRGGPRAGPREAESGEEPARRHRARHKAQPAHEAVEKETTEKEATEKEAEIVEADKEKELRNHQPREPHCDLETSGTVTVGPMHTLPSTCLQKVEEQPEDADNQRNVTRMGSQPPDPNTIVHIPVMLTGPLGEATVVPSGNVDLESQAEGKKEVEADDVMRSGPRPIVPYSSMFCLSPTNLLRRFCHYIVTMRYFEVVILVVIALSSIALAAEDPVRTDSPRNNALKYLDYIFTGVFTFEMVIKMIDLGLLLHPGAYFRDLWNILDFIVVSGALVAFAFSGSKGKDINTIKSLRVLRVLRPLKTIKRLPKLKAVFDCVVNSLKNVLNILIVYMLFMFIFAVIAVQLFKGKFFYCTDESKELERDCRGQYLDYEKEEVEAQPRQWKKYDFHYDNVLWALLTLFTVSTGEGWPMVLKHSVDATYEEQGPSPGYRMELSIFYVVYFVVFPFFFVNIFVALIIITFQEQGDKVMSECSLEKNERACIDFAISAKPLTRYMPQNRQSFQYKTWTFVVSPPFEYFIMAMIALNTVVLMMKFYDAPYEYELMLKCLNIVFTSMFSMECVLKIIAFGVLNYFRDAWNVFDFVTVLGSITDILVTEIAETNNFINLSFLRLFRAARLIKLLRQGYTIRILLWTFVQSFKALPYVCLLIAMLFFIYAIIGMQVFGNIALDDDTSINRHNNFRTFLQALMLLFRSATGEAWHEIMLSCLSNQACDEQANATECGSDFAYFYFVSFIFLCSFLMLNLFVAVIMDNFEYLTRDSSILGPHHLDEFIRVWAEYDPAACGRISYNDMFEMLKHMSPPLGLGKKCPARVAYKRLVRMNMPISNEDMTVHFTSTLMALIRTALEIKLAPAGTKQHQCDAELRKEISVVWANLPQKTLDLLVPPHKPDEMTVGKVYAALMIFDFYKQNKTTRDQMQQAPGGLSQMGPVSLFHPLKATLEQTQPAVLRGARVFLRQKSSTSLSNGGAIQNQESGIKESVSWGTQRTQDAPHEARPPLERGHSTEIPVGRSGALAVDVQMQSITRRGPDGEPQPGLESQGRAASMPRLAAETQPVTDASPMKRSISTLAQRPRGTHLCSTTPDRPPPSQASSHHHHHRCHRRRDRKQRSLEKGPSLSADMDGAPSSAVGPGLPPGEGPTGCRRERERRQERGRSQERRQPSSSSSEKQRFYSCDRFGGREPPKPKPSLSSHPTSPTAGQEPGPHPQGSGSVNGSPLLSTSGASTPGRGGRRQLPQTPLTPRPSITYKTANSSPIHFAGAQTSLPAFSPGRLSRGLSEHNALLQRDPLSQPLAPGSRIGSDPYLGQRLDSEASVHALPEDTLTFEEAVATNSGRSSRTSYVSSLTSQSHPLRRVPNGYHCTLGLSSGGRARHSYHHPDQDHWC
T1 sequence (O43497 whole entry): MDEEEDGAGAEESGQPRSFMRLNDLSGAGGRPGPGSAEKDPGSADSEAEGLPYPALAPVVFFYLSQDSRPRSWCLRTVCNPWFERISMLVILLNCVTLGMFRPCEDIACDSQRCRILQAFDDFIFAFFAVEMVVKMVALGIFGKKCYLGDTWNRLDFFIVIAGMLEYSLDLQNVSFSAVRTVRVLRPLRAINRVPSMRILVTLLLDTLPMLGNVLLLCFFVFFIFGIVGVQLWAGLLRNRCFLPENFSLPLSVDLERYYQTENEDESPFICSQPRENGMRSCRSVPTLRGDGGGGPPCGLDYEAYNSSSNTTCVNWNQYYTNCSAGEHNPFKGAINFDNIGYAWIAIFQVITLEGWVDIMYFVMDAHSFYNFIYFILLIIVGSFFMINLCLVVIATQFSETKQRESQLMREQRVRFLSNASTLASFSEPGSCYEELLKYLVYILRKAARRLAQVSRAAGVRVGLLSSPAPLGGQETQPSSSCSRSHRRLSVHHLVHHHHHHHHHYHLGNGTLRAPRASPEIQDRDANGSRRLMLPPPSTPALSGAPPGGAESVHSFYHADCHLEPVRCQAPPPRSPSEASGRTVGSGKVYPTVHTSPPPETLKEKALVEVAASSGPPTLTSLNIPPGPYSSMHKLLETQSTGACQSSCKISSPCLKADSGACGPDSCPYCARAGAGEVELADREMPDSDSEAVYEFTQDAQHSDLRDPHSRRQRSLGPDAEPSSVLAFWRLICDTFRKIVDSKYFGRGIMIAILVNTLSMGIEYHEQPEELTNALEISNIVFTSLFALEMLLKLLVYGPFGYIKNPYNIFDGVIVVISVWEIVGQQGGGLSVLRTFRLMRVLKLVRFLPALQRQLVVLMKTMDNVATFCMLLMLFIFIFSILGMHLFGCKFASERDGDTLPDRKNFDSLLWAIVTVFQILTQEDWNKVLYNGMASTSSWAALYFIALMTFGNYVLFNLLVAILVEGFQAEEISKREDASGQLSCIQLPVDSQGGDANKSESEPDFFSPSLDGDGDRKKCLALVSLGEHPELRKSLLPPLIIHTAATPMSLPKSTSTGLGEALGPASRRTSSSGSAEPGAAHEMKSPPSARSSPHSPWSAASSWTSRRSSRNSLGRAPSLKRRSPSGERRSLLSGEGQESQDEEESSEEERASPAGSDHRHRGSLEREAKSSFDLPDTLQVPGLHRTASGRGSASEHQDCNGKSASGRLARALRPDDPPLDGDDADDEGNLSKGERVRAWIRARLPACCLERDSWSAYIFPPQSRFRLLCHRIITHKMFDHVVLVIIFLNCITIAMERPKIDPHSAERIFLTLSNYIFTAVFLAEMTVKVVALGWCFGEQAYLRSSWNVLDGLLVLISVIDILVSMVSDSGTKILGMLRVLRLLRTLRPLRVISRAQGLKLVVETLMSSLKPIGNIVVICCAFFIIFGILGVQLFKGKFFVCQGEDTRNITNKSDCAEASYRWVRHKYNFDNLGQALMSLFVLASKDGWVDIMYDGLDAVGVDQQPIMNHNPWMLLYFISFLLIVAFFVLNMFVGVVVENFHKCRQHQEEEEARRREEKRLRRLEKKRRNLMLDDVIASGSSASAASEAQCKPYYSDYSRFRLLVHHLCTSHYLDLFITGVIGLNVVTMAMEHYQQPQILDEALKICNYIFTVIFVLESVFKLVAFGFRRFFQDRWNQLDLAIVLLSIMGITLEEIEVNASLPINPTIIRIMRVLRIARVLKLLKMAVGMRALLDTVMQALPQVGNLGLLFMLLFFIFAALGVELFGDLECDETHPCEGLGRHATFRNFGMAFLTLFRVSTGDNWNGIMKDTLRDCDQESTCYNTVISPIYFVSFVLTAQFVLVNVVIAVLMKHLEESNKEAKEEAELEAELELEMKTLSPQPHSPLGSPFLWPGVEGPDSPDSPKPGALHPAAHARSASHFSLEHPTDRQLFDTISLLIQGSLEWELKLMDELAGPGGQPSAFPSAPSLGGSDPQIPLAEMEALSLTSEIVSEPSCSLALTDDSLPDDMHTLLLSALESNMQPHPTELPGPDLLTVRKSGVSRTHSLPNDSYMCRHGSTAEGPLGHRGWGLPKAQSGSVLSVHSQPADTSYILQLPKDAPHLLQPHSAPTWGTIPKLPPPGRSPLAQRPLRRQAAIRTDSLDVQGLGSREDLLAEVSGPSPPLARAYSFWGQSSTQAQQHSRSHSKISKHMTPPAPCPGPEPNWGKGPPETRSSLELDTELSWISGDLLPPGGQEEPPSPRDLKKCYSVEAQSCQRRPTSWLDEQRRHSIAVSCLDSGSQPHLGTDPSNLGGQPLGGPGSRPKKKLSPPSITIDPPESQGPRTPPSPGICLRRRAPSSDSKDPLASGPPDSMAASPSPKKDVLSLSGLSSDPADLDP

`CN(CCCCCN1CCCC1)C1=Nc2ccccc2C(CC(=O)NCc2ccccc2)N1c1ccccc1` (stereo unspecified): the results for the inhibition in assay [1], in assay [3] and in assay [4] were 46.3%, 68.1% and 82.7%, respectively. Also, in the assay listed under Homo sapiens, the Ratio was determined as 1.5. In assay [2], the pIC50 was 5.38.
As for `COC(=O)CC1c2ccccc2N=C(N(C)CCCCCN2CCCC2)N1c1ccccc1` (stereo unspecified), the inhibition in assay [1] was 10.7%; in assay [3] it was 59.5%; in assay [4] it was 47.7%. Moreover, the Ratio in the assay filed under Homo sapiens was 5.6. For the same molecule, the pIC50 in assay [2] is 5.23.
Turning to `NCCCCCNC1=Nc2ccccc2C(CC(=O)NCc2ccccc2)N1c1ccc(-c2ccccc2)cc1` (stereo unspecified), the Ratio in the assay listed under Homo sapiens came out at 10.1.
Turning to `COC(=O)CC1c2ccccc2N=C(N(C)CCCCCN2CCCC2)N1c1ccc(-c2ccccc2)cc1` (stereo unspecified), the inhibition in assay [1] is 36.5%; in assay [3] it was 94.9%; in assay [4] it was 88%. In addition, the Ratio in the assay filed under Homo sapiens was 2.6. Moreover, the pIC50 in assay [2] is 6.47.
On to `CN(CCCCCN1CCCC1)C1=Nc2ccccc2C(CC(=O)NCc2ccccc2)N1c1ccc(-c2ccccc2)cc1` (stereo unspecified), for which the inhibition worked out at 11.7% in assay [1], 88.1% in assay [3] and 95.5% in assay [4]. For the same molecule, the Ratio in the assay filed under Homo sapiens came out at 7.5.
With `COC(=O)CC1c2ccccc2N=C(NCCCCCN)N1c1ccc(-c2ccccc2)cc1` (stereo unspecified), the Ratio in the assay filed under Homo sapiens is greater than 100.
